Screening data: PubChem BioAssay, SRMLSC
PostGolgi yeast – growth inhibition of a yeast mutant, post-Golgi transport screen; inhibition, % at 10 µM; post-Golgi transport phenotypic cell assay; hit rate 0.9% among 98,000; AID 739;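 further: yeast cells grown in 1536-well plates; yeast grown about 18 h at 30C before absorbance read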
PostGolgi ctrl – inhibits growth of the yeast control strain; efflux-deficient yeast background strain, growth absorbance A615, 16 h; hit rate 5% among 98,000; inhibition, % at 10 µM; AID 738
Yeast growth inh – yeast BB579 growth reduction in restrictive medium; S. cerevisiae BB579 growth, OD615, 48 h; hit rate 0.51% among 140,000; inhibition, % at 10 µM;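 active means inhibition above a set limit, 3 SD over the mean compound inhibition, cut at about 44% in these data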
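Test system: S. cerevisiae DeaD strain BB579 yeast; Medium: restrictive CSMM-D medium; Compound: one dose, 10 µM compound with 0.25% DMSO; Incubation: 4 h cell preincubation, 48 h compound exposure, 30 °C humidified; Signal: OD at 615 nm; Benchmarks: amphotericin B at 10 µg/mL as positive control.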
Yeast life ext – yeast lifespan extension. S. cerevisiae growth with nicotinamide, OD615; deaD strain in restrictive glucose medium. inhibition of the nicotinamide effect, % at 10 µM. hit rate 0.68% among 130,000;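 active means inhibition above a set limit, placed 3 SD over the median of all compounds, cut at about 26% in these data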
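Test system – modified budding yeast, DeaD strain · Compound – single dose 10 µM compound, 0.25% DMSO · Times – culture preincubation 4 h, compound exposure 48 h, both 30 °C · Detection – optical density (absorbance) at 615 nm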
A number is an active result; – = inactive; · = not tested or not shown. The sample as a whole holds a higher share of hits than the screen did. Unless noted, no stated cut-off is given here; in the data, active means inhibition above about 30%; inactive means the rest.

SMILES	PostGolgi yeast	PostGolgi ctrl	Yeast growth inh	Yeast life ext
Cc1c(C(N)=O)sc2ncn(CC(=O)N3CCC(C)CC3)c(=O)c12	–	–	–	–
Cc1nn(Cc2ccccc2)c(N)c1C#N	–	–	–	–
CCC1CCCCN1c1nc(-c2ccncc2)nc2ccccc12 (configuration not stated)	–	75	–	–
CC(=O)NC(CCS(C)(=O)=O)C(=O)Nc1ccc2c(c1)OCO2 (configuration not stated)	–	–	44	–
O=C(N/N=C/c1ccco1)c1ccccc1OCc1ccc(Br)cc1	·	·	–	–
C/C(CC(=O)Nc1cccc2c1CCCC2)=N\NC(=O)c1ccccc1N	–	32.0	–	–
Cc1noc(/C=C/N(C)C)c1S(=O)(=O)N1CCCC(C(=O)NCc2ccccc2Cl)C1 (configuration not stated)	–	–	–	–
CCn1nc(C(=O)OCC(=O)Nc2nc(-c3ccc(OC)cc3)cs2)c2ccccc2c1=O	·	·	–	–
CC1CCN(c2nc(-c3ccncc3)nc3ccccc23)CC1	105	95	–	–
CC12CCC(C(=O)N3CCN(Cc4ccccc4)CC3)(OC1=O)C2(C)C (configuration not stated)	–	–	–	–
Cc1ccc(NC(=O)CN2CCCN(S(=O)(=O)c3ccc(Br)s3)CC2)cc1	–	33	–	–
C=CCSc1nnc(NC(=O)c2nc(SCC)ncc2Cl)s1	–	33.0	–	–
Cc1ccc(-c2cc(C(=O)Nc3cc(C)on3)c3ccccc3n2)c(C)c1	–	37.0	–	–
COCCCNC(=O)CCS(=O)(=O)Cc1ccc(C)cc1	–	–	–	–
CC(=O)/C=C/n1c(=S)oc2ccccc21	·	·	–	39
Brc1ccccc1OCCCn1cnc2ccccc21	–	30	–	–
Cc1cc(C)cc(NC(=O)CN2CCCN(S(=O)(=O)c3ccc(Br)s3)CC2)c1	–	42	–	–
CCC(C)(C(=O)NC1CCCC1)N(Cc1cccs1)C(=O)c1ccc2c(c1)OCO2 (configuration not stated)	·	·	–	–
O=C(COc1ccc(S(=O)(=O)NC2CCCC2)cc1)N1CCCCCC1	–	–	–	–
Cc1nc2c3ccccc3[nH]c(=O)n2n1	·	·	–	·
O=C(CCCc1cccs1)N1CCN(S(=O)(=O)c2ccccc2Br)CC1	–	–	–	–
CCOC(=O)/C(C#N)=C/c1cc2ccccc2nc1N1CCOCC1	·	·	–	–
CNC(=S)N1C2CCC1CC(NC(=O)NC13CC4CC(CC(C4)C1)C3)C2 (configuration not stated)	–	–	–	–
Cc1ccccc1N1CCN(c2ncnc3scc(-c4cccs4)c23)CC1	–	–	–	–
CC(=O)c1c(C(C)=O)c(C)n(NC(=O)c2ccc(Cl)cc2)c1C	31	–	–	–
SMILES	PostGolgi yeast	PostGolgi ctrl	Yeast growth inh	Yeast life ext
O=C(/C=C/c1ccccc1Cl)c1ccccc(=O)c1O	·	·	99	–
Cc1nn(Cc2ccc(Cl)cc2)c(C)c1NC(=O)c1noc2c1CCc1ccccc1-2	–	41.8	–	–
O=C1c2ccccc2C(=O)N1CCCCCc1nc(-c2ccccc2)no1	–	49	–	–
COc1ccc(C(=O)C(CN2CCCC2)c2ccccc2)cc1 (configuration not stated)	–	–	–	–
Cc1ccc(-c2nn(-c3ccccc3)cc2C2SCC(=O)N2Cc2ccccc2)o1 (configuration not stated)	–	58	–	–
Cc1cc(NCCCn2ccnc2)n2ncc(-c3ccccc3)c2n1	–	38	–	–
CCCCCc1c(C)nc(NCc2ccccc2)[nH]c1=O	–	39.3	–	–
CN1CCN(C(=O)/C(=C\c2cccs2)NC(=O)c2ccco2)CC1	·	·	–	–
c1ccc(SCCc2ccncc2)cc1	–	–	–	–
Clc1cc2nc3ccccn3c2cc1Cl	–	–	43	–
S=C(c1ccccc1)N1CCCc2ccccc21	·	·	–	–
COc1ccc(OC)c(C(=O)CSc2nnc(Cc3cccs3)n2C)c1	–	–	–	–
CC(C)c1cc(C(=O)N/N=C/c2ccco2)n[nH]1	·	·	–	–
CCCS(=O)(=O)Nc1cc(C(F)(F)F)ccc1OCCOC	–	–	–	–
O=C(Nc1nc(-c2cc3ccccc3o2)cs1)c1ccc(S(=O)(=O)N2CCCC2)cc1	·	·	–	–
O=C(NCc1cccs1)C1CCCN(c2nc3ccccc3o2)C1 (configuration not stated)	–	42	–	–
COc1ccc(C2C(C(N)=O)=C(C)Nc3nc(-c4ccccc4Cl)nn32)c(OC)c1 (configuration not stated)	–	–	–	–
c1ccc(C2=Nc3ccccc3NC(c3ccccc3)C2)cc1 (configuration not stated)	–	35.5	–	–
COc1ccc(N2C(=O)CSC2c2ccc3c(c2)OCO3)c(OC)c1 (configuration not stated)	–	31	–	–
Cc1ccc2[nH]c(=O)c(CN(CC3CCCO3)S(=O)(=O)c3c(C)ccc4nsnc34)cc2c1 (configuration not stated)	–	32	–	–
COc1c(S(=O)(=O)n2nc(C)cc2C)ccc(Cl)c1Cl	–	31	–	–
CCN(CC)S(=O)(=O)c1ccc(C(=O)OCn2nnc3ccccc3c2=O)cc1	89	78	–	–
Cc1nnc(NC(=O)c2sc3ccccc3c2Cl)s1	–	54.0	–	–
O=C(NCCc1ccccc1)C1CCN(c2nc3ccccc3o2)CC1	–	–	–	–
Cc1cc(C(F)F)n2ncc(C(=O)NCCc3ccc(Cl)cc3)c2n1	–	49	–	–
SMILES	PostGolgi yeast	PostGolgi ctrl	Yeast growth inh	Yeast life ext
O=c1/c(=C/c2cccc3ccccc23)sc2ncnn12	–	–	–	29
CCn1c(=O)c(C(=O)NC(C)C)c(O)c2ccccc21	–	–	–	–
Cc1ccc(C(=O)CSc2nnc3c4ccccc4nc(Cc4ccccc4)n23)cc1	·	·	–	–
CCN(C(=O)c1ccc2c(Cl)c3c(nc2c1)CCC3)c1cccc(C)c1	·	·	–	39
COc1ccc(Cn2c(SCc3ccc(C)cc3)nc3cc(OC)c(OC)cc3c2=N)cc1Cl	33	68	–	–
CC(C)c1ccc(S(=O)(=O)c2n[nH]n3c2nc(=O)c2ccccc23)cc1	–	57	–	–
CCn1c(COc2ccc(=O)n(-c3ccccc3)n2)nnc1SCc1ccccc1C	–	–	–	–
Cc1cc(C)cc(N2C(=O)C3C4C=CC(C4)C3C2=O)c1 (configuration not stated)	–	–	–	–
COc1ccc(NC(=O)CCc2nc(-c3ccccc3F)no2)cc1	–	–	–	–
Cc1nnc(SCC(=O)N2CCC(c3noc4ccc(F)cc34)CC2)s1	–	–	–	–
Cc1cc(C)c2c(n1)nn1c(NCCN3CCOCC3)cc(C)nc21	–	–	–	–
Cc1ccc(CCN2C(=O)CCC2(C)C(=O)NCc2cccnc2)cc1 (configuration not stated)	–	–	–	–
O=C(N1CCOCC1)N1CCN(c2ccccc2)CC1	–	–	–	–
CCC(C)NC(=O)CCSCCC(=O)NC(C)CC (configuration not stated)	·	·	–	–
